Data published in ChEMBL document CHEMBL5107950, “Structure-based design of haloperidol analogues as inhibitors of acetyltransferase Eis from Mycobacterium tuberculosis to overcome kanamycin resistance” (RSC Med Chem, 2021).
Values after ≈ are worked out from the molar mass of the structure shown.

Columns and labels:
[1] = biological target: T1, N-acetyltransferase Eis (Mycobacterium tuberculosis (strain ATCC 25618 / H37Rv), UniProt P9WFK7); assay: Inhibition of Mycobacterium tuberculosis Eis assessed as Eis-mediated kanamycin acetylation preincubated for 10 mins followed by substrate addition and measured for 2 to 5 mins using acetyl-CoA as substrate in presence of kanamycin by UV-Vis spectroscopy analysis
T1 sequence (P9WFK7 whole entry): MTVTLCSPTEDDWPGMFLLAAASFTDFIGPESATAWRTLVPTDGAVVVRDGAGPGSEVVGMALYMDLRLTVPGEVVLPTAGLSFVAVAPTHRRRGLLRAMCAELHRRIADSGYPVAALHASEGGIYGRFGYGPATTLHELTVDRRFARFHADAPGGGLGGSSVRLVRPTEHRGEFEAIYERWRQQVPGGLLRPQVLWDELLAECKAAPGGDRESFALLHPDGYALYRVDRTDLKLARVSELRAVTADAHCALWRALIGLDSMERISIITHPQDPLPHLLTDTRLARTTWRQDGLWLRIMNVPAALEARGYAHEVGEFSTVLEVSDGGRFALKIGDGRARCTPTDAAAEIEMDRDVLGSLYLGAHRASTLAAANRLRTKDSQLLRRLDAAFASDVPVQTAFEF
Summary of the method: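 Recombinant Eis (1 µM) mixed with KAN (400 µM) in 50 mM Tris-HCl pH 8.0 and preincubated 10 min with 5-fold serially diluted inhibitor (10% DMSO in buffer). Reaction started with AcCoA and DTNB (2 mM each, as added). Absorbance read every 30 s for 20 min. Initial rates (first 2-5 min) fitted to Hill plot for IC50. At least triplicate.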

[2] = tested on: Mycolicibacterium smegmatis; assay: Antibacterial activity against Mycobacterium smegmatis mc2 155 assessed as inhibition of bacterial growth incubated upto 3 weeks hrs by resazurin dye based double-dilution method; assay type: functional; conditions: mc2 155, 504 h
Summary of the method: (§1)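 Double-dilution broth MIC. Media: M. smegmatis, Mueller-Hinton; M. abscessus, 7H9 + 0.05% Tween80 + 0.4% glycerol; mc²6230, 7H9 + 0.05% tyloxapol, 0.5% glycerol, 10% OADC, 0.2% casamino acids, 24 µg/mL pantothenate; other mycobacteria, 7H9 + 0.05% Tween80, 0.4% glycerol, 10% ADC. Inoculum from agar set to 0.5 McFarland, then diluted 1:100.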

[3] = tested on: Mycobacteroides abscessus; assay: Antibacterial activity against Mycobacterium abscessus ATCC 19977 assessed as inhibition of bacterial growth incubated upto 3 weeks hrs by resazurin dye based double-dilution method; assay type: functional; conditions: ATCC 19977, 504 h; summary of the method: as §1
[4] = tested on: Mycobacterium intracellulare; assay: Antibacterial activity against Mycobacterium intracellulare ATCC 13950 assessed as inhibition of bacterial growth incubated upto 3 weeks hrs by resazurin dye based double-dilution method; assay type: functional; conditions: ATCC 13950, 504 h; summary of the method: as §1
[5] = tested on: Mycobacterium avium; assay: Antibacterial activity against Mycobacterium avium ATCC 25921 assessed as inhibition of bacterial growth incubated upto 3 weeks hrs by resazurin dye based double-dilution method; assay type: functional; conditions: ATCC 25921, 504 h; summary of the method: as §1
[6] = tested on: Mycobacterium tuberculosis; assay: Antibacterial activity against Mycobacterium tuberculosis H37Ra ATCC NRS22 assessed as inhibition of bacterial growth incubated upto 3 weeks hrs by resazurin dye based double-dilution method; assay type: functional; conditions: H37Ra ATCC NRS22, 504 h; summary of the method: as §1
[7] = tested on: Mycobacterium tuberculosis; assay: Potentiation of kanamycin-induced antibacterial activity against Mycobacterium tuberculosis H37Rv assessed as kanamycin MIC incubated for 1 day followed by kanamycin addition for 6 days and by Alamar blue assay; assay type: functional; conditions: 168 h, time 7 day
Summary of the method: (§2)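 Mtb in 7H9 + 10% ADC, 0.05% Tween 80, 0.4% glycerol at 37 °C. Inoculum adjusted to OD600 0.2, diluted 1:25. Cells preincubated 24 h at 37 °C with compound (100 µL of 200 µM solution). KAN then added: H37Rv at 2.5 and 1.25 µg/mL; K204 at 10, 5, 2.5, 1.25 µg/mL. Incubated 6 days, AlamarBlue added, colour read at 24 and 48 h. MIC = lowest KAN with no colour change. At least twice in duplicate.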

[8] = tested on: Mycobacterium tuberculosis; assay: Potentiation of kanamycin-induced antibacterial activity against Mycobacterium tuberculosis K204 assessed as kanamycin MIC incubated for 1 day followed by kanamycin addition for 6 days and by Alamar blue assay; assay type: functional; conditions: K204, 168 h, time 7 day; summary of the method: as §2

SMILES	IC50 [1] [µM]	MIC [2] [µM]	MIC [3] [µM]	MIC [4] [µM]	MIC [5] [µM]	MIC [6] [µM]	MIC [7] [µg/mL]	MIC [8] [µg/mL]
O=C(CCCN1CCC(O)CC1)c1ccc(F)cc1	0.69	> 62.5	> 62.5	> 62.5	> 62.5	> 62.5	–	–
N=C(N)NCCCC(=O)c1ccc(F)cc1	1.1	> 62.5	> 62.5	> 62.5	> 62.5	31.3 (≈ 6.99 µg/mL)	–	–
O=C(CCCN1CCCCC1)c1ccc(F)cc1 [PRIMAPERONE]	0.62	> 62.5	> 62.5	> 62.5	> 62.5	> 62.5	–	–
Fc1ccc(OCCCN2CCC(c3ccccc3)CC2)cc1	14	> 62.5	62.5 (≈ 19.6 µg/mL)	62.5 (≈ 19.6 µg/mL)	> 62.5	31.3 (≈ 9.81 µg/mL)	–	–
COc1ccc(C(=O)CCCN2CCC(O)(c3ccc(Br)cc3)CC2)cc1	5.6	> 62.5	> 62.5	> 62.5	62.5 (≈ 27 µg/mL)	31.3 (≈ 13.5 µg/mL)	≤ 1.25	> 10
CC1CC(C)CN(CCCOc2ccc(F)cc2)C1 (configuration not stated)	42	62.5 (≈ 16.6 µg/mL)	> 62.5	> 62.5	> 62.5	62.5 (≈ 16.6 µg/mL)	–	–
O=C(CCCN1CCC(O)(c2ccc(Br)cc2)CC1)c1ccccc1	2.2	> 62.5	> 62.5	> 62.5	> 62.5	62.5 (≈ 25.1 µg/mL)	≤ 1.25	10
O=C(CCCN1CCC(O)(c2ccc(F)cc2)CC1)c1ccc(Br)cc1	6.6	> 62.5	> 62.5	62.5 (≈ 26.3 µg/mL)	62.5 (≈ 26.3 µg/mL)	31.3 (≈ 13.2 µg/mL)	≤ 1.25	10
O=C(CCCN1CCC(O)(c2ccc(F)cc2)CC1)c1ccccc1	3.1	> 62.5	> 62.5	> 62.5	> 62.5	> 62.5	≤ 1.25	10
Cc1ccc(S(=O)(=O)N2CCC(O)(c3ccc(Cl)cc3)CC2)cc1	> 200	> 62.5	> 62.5	> 62.5	> 62.5	> 62.5	–	–
CC1CCCCN1CCCOc1ccc(F)cc1 (configuration not stated)	> 200	15.6 (≈ 3.92 µg/mL)	> 62.5	7.8 (≈ 1.96 µg/mL)	15.6 (≈ 3.92 µg/mL)	7.8 (≈ 1.96 µg/mL)	–	–
O=C(CCCN1CCC(O)(c2ccccc2)CC1)c1ccc(F)cc1	0.85	> 62.5	> 62.5	> 62.5	> 62.5	> 62.5	–	–
COc1ccc(C(=O)CCCN2CCC(O)(c3ccc(F)cc3)CC2)cc1	42	> 62.5	> 62.5	> 62.5	> 62.5	> 62.5	≤ 1.25	> 10
O=C(CCCN1CCC(c2ccc(Cl)cc2)CC1)c1ccc(F)cc1	1.1	> 62.5	> 62.5	31.3 (≈ 11.3 µg/mL)	> 62.5	62.5 (≈ 22.5 µg/mL)	–	–
O=C(CCCN1CC=C(n2c(=O)[nH]c3ccccc32)CC1)c1ccc(F)cc1 [DROPERIDOL]	12.2	> 62.5	> 62.5	> 62.5	> 62.5	31.3 (≈ 11.9 µg/mL)	–	–
O=C(CCCN1CCC(O)(c2ccc(Br)cc2)CC1)c1ccc(Br)cc1	> 200	31.3 (≈ 15.1 µg/mL)	> 62.5	> 62.5	> 62.5	7.8 (≈ 3.75 µg/mL)	≤ 1.25	> 10
CCc1ccc(C(=O)CCCN2CCC(O)(c3ccc(Cl)cc3)CC2)cc1	40	15.6 (≈ 6.02 µg/mL)	62.5 (≈ 24.1 µg/mL)	15.6 (≈ 6.02 µg/mL)	62.5 (≈ 24.1 µg/mL)	15.6 (≈ 6.02 µg/mL)	–	–
CC(C)c1ccc(C(=O)CCCN2CCC(O)(c3ccc(Cl)cc3)CC2)cc1	> 200	15.6 (≈ 6.24 µg/mL)	31.3 (≈ 12.5 µg/mL)	7.8 (≈ 3.12 µg/mL)	> 62.5	7.8 (≈ 3.12 µg/mL)	–	–
Cc1ccc(C(=O)CCCN2CCC(O)(c3ccc(Cl)cc3)CC2)cc1	100	62.6 (≈ 23.3 µg/mL)	> 62.5	> 62.5	> 62.5	31.3 (≈ 11.6 µg/mL)	–	–
O=C(CN1CCC(O)(c2ccc(Cl)cc2)CC1)c1ccc(F)cc1	100	> 62.5	> 62.5	> 62.5	> 62.5	> 62.5	–	–
NNC(=O)c1ccncc1 [ISONIAZID]	–	3.9 (≈ 0.535 µg/mL)	> 62.5	3.9 (≈ 0.535 µg/mL)	62.5 (≈ 8.57 µg/mL)	≤ 1	–	–
O=C(CCCN1CCC(O)(c2ccc(Cl)cc2)CC1)c1ccccc1	5.3	> 62.5	> 62.5	> 62.5	62.5 (≈ 22.4 µg/mL)	62.5 (≈ 22.4 µg/mL)	≤ 1.25	> 10
CC(=O)CCCN1CCC(O)(c2ccc(Cl)cc2)CC1	40	> 62.5	> 62.5	> 62.5	> 62.5	> 62.5	–	–
CC1CC(C)CN(CCCC(=O)c2ccc(C(C)(C)C)cc2)C1 (configuration not stated)	200	62.5 (≈ 19.7 µg/mL)	62.5 (≈ 19.7 µg/mL)	62.5 (≈ 19.7 µg/mL)	62.5 (≈ 19.7 µg/mL)	31.3 (≈ 9.88 µg/mL)	–	–
